According to ChEMBL document CHEMBL5247578, “Effective synthesis of benzimidazoles-imidazo[1,2-a]pyrazine conjugates: A comparative study of mono-and bis-benzimidazoles for antitumor activity” (Eur J Med Chem, 2019):

Columns and labels:
[1] = n-Octanol/phosphate buffer partition coefficient, logP of the compound at pH 7.4 incubated for 85 mins by shake-flask method; format: physicochemical
Summary of the method: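 Octanol–water partition by shake-flask: n-octanol with 0.15 M phosphate buffer pH 7.4 at 10:1 volumes. Buffer-phase absorbance read before mixing, then shaken 50 min and centrifuged at 2500 rpm for 35 min. Buffer absorbance read again; P = (Ai−Af)/Af × Vw/Vo.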

T47D = assay: Antiproliferative activity against human T47D cells assessed as cell growth inhibition at 10 uM incubated for 48 hrs by sulforhodamine B assay relative to control; format: functional
Summary of the method: (§1)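 NCI-60 single-dose screen at 10^-5 M. Cells grown in RPMI 1640 with 5% FBS and 2 mM L-glutamine, plated at 5,000–40,000 cells/well, and preincubated 24 h. Drug (DMSO stock) added and incubated 48 h at 37 °C, 5% CO2. Adherent cells fixed with cold TCA, stained with 0.4% SRB in 1% acetic acid, dye solubilized in 10 mM trizma base, A515 read. Percent growth taken against time-zero and untreated control.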

MDA-MB-231 = assay: Antiproliferative activity against human MDA-MB-231 cells assessed as cell growth inhibition at 10 uM incubated for 48 hrs by sulforhodamine B assay relative to control; format: functional; summary of the method: as §1
MCF7 = assay: Antiproliferative activity against human MCF7 cells assessed as cell growth inhibition at 10 uM incubated for 48 hrs by sulforhodamine B assay relative to control; format: functional; summary of the method: as §1
PC-3 = assay: Antiproliferative activity against human PC-3 cells assessed as cell growth inhibition at 10 uM incubated for 48 hrs by sulforhodamine B assay relative to control; format: functional; summary of the method: as §1
UO-31 = assay: Antiproliferative activity against human UO-31 cells assessed as cell growth inhibition at 10 uM incubated for 48 hrs by sulforhodamine B assay relative to control; format: functional; summary of the method: as §1
SN12C = assay: Antiproliferative activity against human SN12C cells assessed as cell growth inhibition at 10 uM incubated for 48 hrs by sulforhodamine B assay relative to control; format: functional; summary of the method: as §1
ACHN = assay: Antiproliferative activity against human ACHN cells assessed as cell growth inhibition at 10 uM incubated for 48 hrs by sulforhodamine B assay relative to control; format: functional
Summary of the method: (§2)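 Single-dose NCI-60 prescreen at 10^-5 M. Cells in RPMI 1640 with 5% FBS and 2 mM L-glutamine, seeded 5,000–40,000 cells/well with 24 h preincubation, then drug exposure for 48 h at 37 °C under 5% CO2. Growth read by SRB staining of TCA-fixed cells at 515 nm against time-zero and untreated controls. Negative growth values denote cell kill.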

OVCAR-8 = assay: Antiproliferative activity against human OVCAR-8 cells assessed as cell growth inhibition at 10 uM incubated for 48 hrs by sulforhodamine B assay relative to control; format: functional; summary of the method: as §1
UACC-62 = assay: Antiproliferative activity against human UACC-62 cells assessed as cell growth inhibition at 10 uM incubated for 48 hrs by sulforhodamine B assay relative to control; format: functional; summary of the method: as §1
SK-MEL-5 = assay: Antiproliferative activity against human SK-MEL-5 cells assessed as cell growth inhibition at 10 uM incubated for 48 hrs by sulforhodamine B assay relative to control; format: functional; summary of the method: as §1
LOX IMVI = assay: Antiproliferative activity against human LOX IMVI cells assessed as cell growth inhibition at 10 uM incubated for 48 hrs by sulforhodamine B assay relative to control; format: functional; summary of the method: as §1
U-251 = assay: Antiproliferative activity against human U-251 cells assessed as cell growth inhibition at 10 uM incubated for 48 hrs by sulforhodamine B assay relative to control; format: functional; summary of the method: as §1
SNB-75 = assay: Antiproliferative activity against human SNB-75 cells assessed as cell growth inhibition at 10 uM incubated for 48 hrs by sulforhodamine B assay relative to control; format: functional; summary of the method: as §1
SNB-19 = assay: Antiproliferative activity against human SNB-19 cells assessed as cell growth inhibition at 10 uM incubated for 48 hrs by sulforhodamine B assay relative to control; format: functional; summary of the method: as §1
SF-268 = assay: Antiproliferative activity against human SF-268 cells assessed as cell growth inhibition at 10 uM incubated for 48 hrs by sulforhodamine B assay relative to control; format: functional; summary of the method: as §1
KM12 = assay: Antiproliferative activity against human KM12 cells assessed as cell growth inhibition at 10 uM incubated for 48 hrs by sulforhodamine B assay relative to control; format: functional; summary of the method: as §1
HT-29 = assay: Antiproliferative activity against human HT-29 cells assessed as cell growth inhibition at 10 uM incubated for 48 hrs by sulforhodamine B assay relative to control; format: functional; summary of the method: as §1
HCT-15 = assay: Antiproliferative activity against human HCT-15 cells assessed as cell growth inhibition at 10 uM incubated for 48 hrs by sulforhodamine B assay relative to control; format: functional
Summary of the method: (§3)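 NCI-60 one-dose prescreen at 10^-5 M. Cells grown in RPMI 1640 with 5% FBS and 2 mM glutamine, preincubated 24 h, then exposed 48 h at 37 °C. Adherent lines TCA-fixed, SRB-stained, A515 read. Growth percent relative to time-zero and control; negative values mean cell kill.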

HCT-116 = assay: Antiproliferative activity against human HCT-116 cells assessed as cell growth inhibition at 10 uM incubated for 48 hrs by sulforhodamine B assay relative to control; format: functional; summary of the method: as §3
NCI-H522 = assay: Antiproliferative activity against human NCI-H522 cells assessed as cell growth inhibition at 10 uM incubated for 48 hrs by sulforhodamine B assay relative to control; format: functional; summary of the method: as §1
NCI-H460 = assay: Antiproliferative activity against human NCI-H460 cells assessed as cell growth inhibition at 10 uM incubated for 48 hrs by sulforhodamine B assay relative to control; format: functional; summary of the method: as §1
NCI-H322M = assay: Antiproliferative activity against human NCI-H322M cells assessed as cell growth inhibition at 10 uM incubated for 48 hrs by sulforhodamine B assay relative to control; format: functional; summary of the method: as §1
NCI-H226 = assay: Antiproliferative activity against human NCI-H226 cells assessed as cell growth inhibition at 10 uM incubated for 48 hrs by sulforhodamine B assay relative to control; format: functional; summary of the method: as §1
HOP-92 = assay: Antiproliferative activity against human HOP-92 cells assessed as cell growth inhibition at 10 uM incubated for 48 hrs by sulforhodamine B assay relative to control; format: functional; summary of the method: as §3
EKVX = assay: Antiproliferative activity against human EKVX cells assessed as cell growth inhibition at 10 uM incubated for 48 hrs by sulforhodamine B assay relative to control; format: functional; summary of the method: as §3
A549 = assay: Antiproliferative activity against human A549 cells assessed as cell growth inhibition at 10 uM incubated for 48 hrs by sulforhodamine B assay relative to control; format: functional; summary of the method: as §2
SR = assay: Antiproliferative activity against human SR cells assessed as cell growth inhibition at 10 uM incubated for 48 hrs by sulforhodamine B assay relative to control; format: functional; summary of the method: as §1
RPMI-8226 = assay: Antiproliferative activity against human RPMI-8226 cells assessed as cell growth inhibition at 10 uM incubated for 48 hrs by sulforhodamine B assay relative to control; format: functional; summary of the method: as §1
MOLT-4 = assay: Antiproliferative activity against human MOLT-4 cells assessed as cell growth inhibition at 10 uM incubated for 48 hrs by sulforhodamine B assay relative to control; format: functional; summary of the method: as §1
K562 = assay: Antiproliferative activity against human K562 cells assessed as cell growth inhibition at 10 uM incubated for 48 hrs by sulforhodamine B assay relative to control; format: functional; summary of the method: as §1
HL-60 = assay: Antiproliferative activity against human HL-60 cells assessed as cell growth inhibition at 10 uM incubated for 48 hrs by sulforhodamine B assay relative to control; format: functional; summary of the method: as §3
CCRF-CEM = assay: Antiproliferative activity against human CCRF-CEM cells assessed as cell growth inhibition at 10 uM incubated for 48 hrs by sulforhodamine B assay relative to control; format: functional; summary of the method: as §2
MDA-MB-468 = assay: Antiproliferative activity against human MDA-MB-468 cells assessed as cell growth inhibition at 10 uM incubated for 48 hrs by sulforhodamine B assay relative to control; format: functional; summary of the method: as §1
BT-549 = assay: Antiproliferative activity against human BT-549 cells assessed as cell growth inhibition at 10 uM incubated for 48 hrs by sulforhodamine B assay relative to control; format: functional; summary of the method: as §2
DU-145 = assay: Antiproliferative activity against human DU-145 cells assessed as cell growth inhibition at 10 uM incubated for 48 hrs by sulforhodamine B assay relative to control; format: functional; summary of the method: as §3
A498 = assay: Antiproliferative activity against human A498 cells assessed as cell growth inhibition at 10 uM incubated for 48 hrs by sulforhodamine B assay relative to control; format: functional; summary of the method: as §2
786-0 = assay: Antiproliferative activity against human 786-0 cells assessed as cell growth inhibition at 10 uM incubated for 48 hrs by sulforhodamine B assay relative to control; format: functional; summary of the method: as §2
NCI-H23 = assay: Antiproliferative activity against human NCI-H23 cells assessed as cell growth inhibition at 10 uM incubated for 48 hrs by sulforhodamine B assay relative to control; format: functional; summary of the method: as §1

Row | SMILES | logD at 1.417 h [1] | inhibition at 10 µM (T47D) [%] | inhibition at 10 µM (MDA-MB-231) [%] | inhibition at 10 µM (PC-3) [%] | inhibition at 10 µM (UO-31) [%] | inhibition at 10 µM (SN12C) [%] | inhibition at 10 µM (OVCAR-8) [%] | inhibition at 10 µM (UACC-62) [%] | inhibition at 10 µM (SK-MEL-5) [%] | inhibition at 10 µM (LOX IMVI) [%] | inhibition at 10 µM (U-251) [%] | inhibition at 10 µM (SNB-75) [%] | inhibition at 10 µM (KM12) [%] | inhibition at 10 µM (HT-29) [%] | inhibition at 10 µM (HCT-15) [%] | inhibition at 10 µM (HCT-116) [%] | inhibition at 10 µM (NCI-H522) [%] | inhibition at 10 µM (NCI-H460) [%] | inhibition at 10 µM (NCI-H226) [%] | inhibition at 10 µM (HOP-92) [%] | also measured
1 | FC(F)(F)c1cccc(-c2cn3ccnc3c(-c3ccc4ncn(C5CCCCC5)c4c3)n2)c1 | 1.72 | 52.1 | 21.8 | 36.5 | 22.5 | 8.3 | 10.1 | 4.33 | 4.32 | 3.45 | 5.93 | 4.58 | 1.25 | 6.41 | 0.36 | 17.6 | 10.7 | 4.38 | 1.55 | 8.38 | inhibition at 10 µM (MCF7): 19.9%; inhibition at 10 µM (ACHN): 0.3%; inhibition at 10 µM (SNB-19): 2.24%; inhibition at 10 µM (SF-268): 3.3%; inhibition at 10 µM (NCI-H322M): 5.83%; inhibition at 10 µM (EKVX): 4.79%; inhibition at 10 µM (A549): 5.15%; inhibition at 10 µM (SR): 15.6%; inhibition at 10 µM (RPMI-8226): 32.1%; inhibition at 10 µM (MOLT-4): 32.9%; inhibition at 10 µM (K562): 21.5%; inhibition at 10 µM (HL-60): 1.06%; inhibition at 10 µM (CCRF-CEM): 27.3%
2 | c1csc(-c2cn3ccnc3c(-c3ccc4ncn(C5CCCCC5)c4c3)n2)c1 | 1.38 | 70.3 | 10.8 | 49.1 | 10.9 | 2.84 | 9.34 | 24.8 | 8.05 | 1.07 | 3.92 | 8.13 | 4.89 | 0.09 | 2.33 | 21.1 | 13.2 | 1.3 | 17.1 | 32.5 | inhibition at 10 µM (MDA-MB-468): 15.1%; inhibition at 10 µM (BT-549): 12.2%; inhibition at 10 µM (DU-145): 5.07%; inhibition at 10 µM (A498): 25%; inhibition at 10 µM (786-0): 4.1%; inhibition at 10 µM (NCI-H23): 5.95%; inhibition at 10 µM (A549): 5.33%; inhibition at 10 µM (SR): 27.2%; inhibition at 10 µM (RPMI-8226): 52.3%; inhibition at 10 µM (MOLT-4): 30.8%; inhibition at 10 µM (K562): 26.9%; inhibition at 10 µM (HL-60): 26.6%; inhibition at 10 µM (CCRF-CEM): 46.4%
3 | Cc1cccc(-c2cn3ccnc3c(-c3ccc4ncn(C5CCCCC5)c4c3)n2)c1 | 1.87 | – | – | – | – | – | – | – | – | – | – | – | – | – | – | – | – | – | – | – | –
4 | CCc1ccc(-c2cn3ccnc3c(-c3ccc4ncn(C5CCCCC5)c4c3)n2)cc1 | 1.66 | – | – | – | – | – | – | – | – | – | – | – | – | – | – | – | – | – | – | – | –
